Measured values from ChEMBL document CHEMBL4342467, “Discovery of a Novel Dual-Target Inhibitor of ERK1 and ERK5 That Induces Regulated Cell Death to Overcome Compensatory Mechanism in Specific Tumor Types” (J Med Chem, 2020).
pIC50: −log10 of the molar value. Activity calls are given as the source filed them. The rule behind the calls is not given here.

Legend:
[1] = target: Mitogen-activated protein kinase 7 (Homo sapiens) (UniProt Q13164); experiment: Inhibition of ERK5 (unknown origin) at 1 uM by Z'-Lyte assay relative to control
Mitogen-activated protein kinase 7 (Homo sapiens), sequence (Q13164 2-816 limits assumed): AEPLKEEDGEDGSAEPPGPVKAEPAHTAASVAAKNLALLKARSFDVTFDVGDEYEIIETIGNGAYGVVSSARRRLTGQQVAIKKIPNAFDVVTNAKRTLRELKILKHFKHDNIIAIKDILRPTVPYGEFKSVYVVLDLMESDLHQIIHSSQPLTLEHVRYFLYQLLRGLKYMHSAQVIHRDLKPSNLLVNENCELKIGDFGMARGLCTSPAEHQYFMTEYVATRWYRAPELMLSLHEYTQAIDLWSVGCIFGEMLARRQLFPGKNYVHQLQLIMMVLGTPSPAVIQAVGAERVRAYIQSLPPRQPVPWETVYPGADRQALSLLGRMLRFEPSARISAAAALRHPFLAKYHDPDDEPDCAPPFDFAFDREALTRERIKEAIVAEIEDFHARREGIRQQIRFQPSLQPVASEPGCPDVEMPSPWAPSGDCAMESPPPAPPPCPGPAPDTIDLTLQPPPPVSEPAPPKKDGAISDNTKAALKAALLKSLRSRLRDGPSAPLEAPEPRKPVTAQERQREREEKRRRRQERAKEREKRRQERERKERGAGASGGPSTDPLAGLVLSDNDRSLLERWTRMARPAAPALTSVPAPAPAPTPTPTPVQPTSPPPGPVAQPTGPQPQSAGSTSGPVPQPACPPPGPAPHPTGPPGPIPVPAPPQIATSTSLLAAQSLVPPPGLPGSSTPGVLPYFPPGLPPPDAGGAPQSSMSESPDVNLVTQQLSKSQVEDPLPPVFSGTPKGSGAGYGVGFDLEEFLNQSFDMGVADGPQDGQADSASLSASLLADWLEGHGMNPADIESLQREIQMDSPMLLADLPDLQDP

HeLa = experiment: Antiproliferative activity against human HeLa cells assessed as reduction in cell viability measured after 24 hrs; assay type: functional, cell-based
[2] = target: Mitogen-activated protein kinase 7 (Homo sapiens) (UniProt Q13164); experiment: Inhibition of ERK5 in human MKN74 cells harboring ERK1/2 siRNA assessed as reduction in ERK5 phosphorylation at 1 uM by Western blot analysis; assay type: cell-based
Procedure, shortened: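 MKN-74 cells were transfected with ERK1/2-specific siRNA or negative-control siRNA, then exposed to compound. ERK1/2, p-ERK1/2, ERK5 and p-ERK5 were read by immunoblotting, with GAPDH as loading control.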

HL-60 = experiment: Antiproliferative activity against human HL60 cells assessed as reduction in cell viability measured after 24 hrs; assay type: functional, cell-based; conditions: HL-60, 24 h
MKN-74 = experiment: Antiproliferative activity against human MKN74 cells assessed as reduction in cell viability measured after 24 hrs; assay type: functional, cell-based; conditions: MKN-74, 24 h
[3] = target: Mitogen-activated protein kinase 1 (Homo sapiens) (UniProt P28482); experiment: Inhibition of ERK2 (unknown origin) at 1 uM by Z'-Lyte assay relative to control
Mitogen-activated protein kinase 1 (Homo sapiens), sequence (P28482 whole entry): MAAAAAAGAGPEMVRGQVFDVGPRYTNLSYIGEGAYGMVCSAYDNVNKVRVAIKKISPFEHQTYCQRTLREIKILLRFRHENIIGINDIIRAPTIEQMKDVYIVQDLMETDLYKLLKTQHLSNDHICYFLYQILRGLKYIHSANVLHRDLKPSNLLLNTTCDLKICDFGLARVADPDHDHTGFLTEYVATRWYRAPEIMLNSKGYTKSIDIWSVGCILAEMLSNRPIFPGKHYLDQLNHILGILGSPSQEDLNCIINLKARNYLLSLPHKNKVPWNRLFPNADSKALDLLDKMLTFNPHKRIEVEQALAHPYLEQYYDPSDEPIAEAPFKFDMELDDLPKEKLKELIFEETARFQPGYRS

[4] = target: Mitogen-activated protein kinase 3 (Homo sapiens) (UniProt P27361); experiment: Inhibition of ERK1 (unknown origin) at 1 uM by Z'-Lyte assay relative to control
Mitogen-activated protein kinase 3 (Homo sapiens), sequence (P27361 whole entry): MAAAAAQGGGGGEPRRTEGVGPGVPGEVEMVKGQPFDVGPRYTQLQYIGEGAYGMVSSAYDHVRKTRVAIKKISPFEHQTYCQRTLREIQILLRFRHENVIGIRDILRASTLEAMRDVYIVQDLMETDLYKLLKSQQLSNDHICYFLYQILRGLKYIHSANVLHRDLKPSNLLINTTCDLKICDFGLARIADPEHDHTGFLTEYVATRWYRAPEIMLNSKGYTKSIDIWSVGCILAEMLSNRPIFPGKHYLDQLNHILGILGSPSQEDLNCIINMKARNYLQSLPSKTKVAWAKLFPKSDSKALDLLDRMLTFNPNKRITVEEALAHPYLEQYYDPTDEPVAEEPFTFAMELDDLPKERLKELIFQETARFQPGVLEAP

| inhibition [1] [%] | pIC50 (HeLa) | inhibition [2] | pIC50 (HL-60) | pIC50 (MKN-74) | inhibition [3] [%] | inhibition [4] [%] | SMILES |
| --- | --- | --- | --- | --- | --- | --- | --- |
| < 50 | < 4.30 | inactive | 5.97 | < 4.30 | 99.2 | 98.8 | O=C(Nc1ccc2[nH]nc(-c3ccncc3)c2c1)[C@@H]1CCN(CC(=O)N2CCN(c3ccc(-c4ncccn4)cc3)CC2)C1 |
|  | < 4.30 | Active | 4.98 | < 4.30 | < 50 | < 50 | CCOc1cc(N2CCC(O)CC2)ccc1Nc1ncc2c(n1)N(C)c1ccccc1C(=O)N2C |
